Experimental data from ChEMBL document CHEMBL4342485, “Discovery of Potent Benzolactam IRAK4 Inhibitors with Robust in Vivo Activity” (ACS Med Chem Lett, 2020).
Calls of active or inactive are those of the source. No cut-off for these calls is given here.

What was measured:
[1] = biological target: T1, Interleukin-1 receptor-associated kinase 4 (Homo sapiens, UniProt Q9NWZ3); experiment: Inhibition of recombinant full-length N-terminal His6-tagged human IRAK4 expressed in baculovirus expression system using H-KKARFSRFAGSSPSQSSMVAR peptide as substrate after 90 mins by fluorescence polarisation assay
T1 sequence (Q9NWZ3 whole entry): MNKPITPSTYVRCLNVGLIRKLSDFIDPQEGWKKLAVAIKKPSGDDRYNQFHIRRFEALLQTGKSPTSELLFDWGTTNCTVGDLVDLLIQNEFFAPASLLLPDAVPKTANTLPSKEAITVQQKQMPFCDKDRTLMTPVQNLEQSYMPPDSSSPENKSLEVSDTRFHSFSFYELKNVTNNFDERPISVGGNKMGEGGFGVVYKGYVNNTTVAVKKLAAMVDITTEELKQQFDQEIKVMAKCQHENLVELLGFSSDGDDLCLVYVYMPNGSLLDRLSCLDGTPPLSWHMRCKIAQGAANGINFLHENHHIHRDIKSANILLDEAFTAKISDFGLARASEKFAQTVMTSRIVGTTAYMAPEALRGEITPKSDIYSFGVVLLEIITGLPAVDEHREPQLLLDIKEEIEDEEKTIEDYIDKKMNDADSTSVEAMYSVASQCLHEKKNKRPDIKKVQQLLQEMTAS

[2] = Protein binding in human plasma at 5 uM incubated for 6 hrs by red equilibrium dialysis based LC-MS/MS analysis; format: ADME, cell-free
[3] = Apparent permeability across apical to basolateral side in dog MDCKI cells at 10 uM measured after 60 to 180 mins by lucifer yellow dye based LC-MS/MS analysis; format: ADME, cell-based, Canis lupus familiaris; conditions: MDCK
Outline: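 Apical-to-basolateral permeability measured in Madin–Darby canine kidney (MDCK) cell monolayers; reported in ×10–6 cm/s.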

[4] = Clearance in mouse plasma at 1 mg/kg, iv or po; format: ADME, organism-based
[5] = Clearance in rat plasma at 1 mg/kg, iv or po; format: ADME, organism-based
[6] = Clearance in dog plasma at 1 mg/kg, iv or po; format: ADME, organism-based, Canis lupus familiaris
[7] = Clearance in cynomolgus monkey plasma at 1 mg/kg, iv or po; format: ADME, organism-based, Macaca fascicularis
[8] = Volume of distribution at steady state in mouse at 1 mg/kg, iv or po; format: ADME, organism-based; conditions: in vivo, read-out: Vdss
[9] = Volume of distribution at steady state in rat at 1 mg/kg, iv or po; format: ADME, organism-based; conditions: in vivo, read-out: Vdss
[10] = Volume of distribution at steady state in dog at 1 mg/kg, iv or po; format: ADME, organism-based, Canis lupus familiaris; conditions: in vivo, read-out: Vdss
[11] = Volume of distribution at steady state in cynomolgus monkey at 1 mg/kg, iv or po; format: ADME, organism-based, Macaca fascicularis; conditions: in vivo, read-out: Vdss
[12] = Half life in mouse at 1 mg/kg, iv or po; format: ADME, organism-based; conditions: in vivo
[13] = Half life in rat at 1 mg/kg, iv or po; format: ADME, organism-based; conditions: in vivo
[14] = Half life in dog at 1 mg/kg, iv or po; format: ADME, organism-based, Canis lupus familiaris; conditions: in vivo
[15] = Half life in cynomolgus monkey at 1 mg/kg, iv or po; format: ADME, organism-based, Macaca fascicularis; conditions: in vivo
[16] = AUC (infinity) in mouse at 1 mg/kg, iv or po; format: ADME, organism-based; conditions: in vivo
[17] = AUC (infinity) in rat at 1 mg/kg, iv or po; format: ADME, organism-based; conditions: in vivo
Outline: (§1)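 Separate intravenous and oral PK studies, each dosed at 1 mg/kg. Plasma AUC was extrapolated to infinity and reported in µM*h. Half-life and oral bioavailability were derived from the same studies.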

[18] = AUC (infinity) in dog at 1 mg/kg, iv or po; format: ADME, organism-based, Canis lupus familiaris; conditions: in vivo; outline: as §1
[19] = AUC (infinity) in cynomolgus monkey at 1 mg/kg, iv or po; format: ADME, organism-based, Macaca fascicularis; conditions: in vivo; outline: as §1
[20] = Oral bioavailability in mouse at 1 mg/kg; format: ADME, organism-based; conditions: in vivo
[21] = Oral bioavailability in rat at 1 mg/kg; format: ADME, organism-based; conditions: in vivo
[22] = Oral bioavailability in dog at 1 mg/kg; format: ADME, organism-based, Canis lupus familiaris; conditions: in vivo
[23] = Oral bioavailability in cynomolgus monkey at 1 mg/kg; format: ADME, organism-based, Macaca fascicularis; conditions: in vivo
Mus musculus [24] = experiment: In vivo inhibition of IRAK4 in R848-induced C57BL/6 mouse assessed as IFN alpha levels at 33.3 mg/kg, po administered as nanosuspension at 1 hr prior to R848 challenge and measured after 1 hr by ELISA relative to control; format: functional; set-up: scale not given: the % may be the effect or the level left
Outline: (§2)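 C57 black 6 mice were given vehicle or compound as a nanosuspension in MCT (0.5% methyl-cellulose/0.2% tween-80) across a dose range, 1 h before TLR7/8 agonist R848 (resiquimod) stimulation. Blood was drawn 1 h after R848, which is 2 h after compound. Plasma IFNα was measured by ELISA against vehicle-treated, R848-stimulated animals. Plasma drug levels were taken at the same time.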

Mus musculus [25] = experiment: In vivo inhibition of IRAK4 in R848-induced C57BL/6 mouse assessed as IFN alpha levels at 11.1 mg/kg, po administered as nanosuspension at 1 hr prior to R848 challenge and measured after 1 hr by ELISA relative to control; format: functional; set-up: scale not given: the % may be the effect or the level left; outline: as §2
Mus musculus [26] = experiment: In vivo inhibition of IRAK4 in R848-induced C57BL/6 mouse assessed as IFN alpha levels at 3.7 mg/kg, po administered as nanosuspension at 1 hr prior to R848 challenge and measured after 1 hr by ELISA relative to control; format: functional; set-up: scale not given: the % may be the effect or the level left; outline: as §2
Mus musculus [27] = experiment: In vivo inhibition of IRAK4 in R848-induced C57BL/6 mouse assessed as IFN alpha levels at 1.2 mg/kg, po administered as nanosuspension at 1 hr prior to R848 challenge and measured after 1 hr by ELISA relative to control; format: functional; set-up: scale not given: the % may be the effect or the level left; outline: as §2
Mus musculus [28] = experiment: In vivo inhibition of IRAK4 in R848-induced po dosed C57BL/6 mouse assessed as inhibition of TNFalpha secretion administered as nanosuspension at 1 hr prior to R848 challenge and measured after 1 hr by ELISA; format: functional, organism-based
Outline: (§3)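 C57 black 6 mice dosed with vehicle or nanosuspension in 0.5% methyl-cellulose/0.2% tween-80 across a dose range 1 h before stimulation with TLR7/8 agonist R848; blood sampled 1 h after R848 (2 h post-dose). Plasma IFNα, IL-6 and TNFα measured, IFNα by ELISA; compound plasma levels also determined.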

Mus musculus [29] = experiment: In vivo inhibition of IRAK4 in R848-induced po dosed C57BL/6 mouse assessed as inhibition of IL-6 secretion administered as nanosuspension at 1 hr prior to R848 challenge and measured after 1 hr by ELISA; format: functional, organism-based; outline: as §3
Mus musculus [30] = experiment: In vivo inhibition of IRAK4 in R848-induced po dosed C57BL/6 mouse assessed as inhibition of IFN alpha secretion administered as nanosuspension at 1 hr prior to R848 challenge and measured after 1 hr by ELISA; format: functional, organism-based; outline: as §3
[31] = Protein binding in mouse plasma at 5 uM incubated for 6 hrs by red equilibrium dialysis based LC-MS/MS analysis; format: ADME, cell-free; conditions: read-out: PPB (converted)
[32] = Protein binding in rat plasma at 5 uM incubated for 6 hrs by red equilibrium dialysis based LC-MS/MS analysis; format: ADME, cell-free; conditions: read-out: PPB (converted)
[33] = Protein binding in dog plasma at 5 uM incubated for 6 hrs by red equilibrium dialysis based LC-MS/MS analysis; format: ADME, cell-free, Canis lupus familiaris; conditions: read-out: PPB (converted)
[34] = Protein binding in cynomolgus monkey plasma at 5 uM incubated for 6 hrs by red equilibrium dialysis based LC-MS/MS analysis; format: ADME, cell-free, Macaca fascicularis; conditions: read-out: PPB (converted)
Mus musculus [35] = experiment: In vivo inhibition of IRAK4 in R848-induced C57BL/6 mouse assessed as inhibition of TNF alpha secretion at 3 mg/kg, po administered as nanosuspension at 1 hr prior to R848 challenge and measured after 1 hr by ELISA; format: functional, organism-based; outline: as §3
Mus musculus [36] = experiment: In vivo inhibition of IRAK4 in R848-induced C57BL/6 mouse assessed as IL6 level at 100 mg/kg, po administered as nanosuspension at 1 hr prior to R848 challenge and measured after 1 hr by ELISA relative to control; format: functional; set-up: scale not given: the % may be the effect or the level left
Outline: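 C57 black 6 mice were pretreated with vehicle or a compound nanosuspension in 0.5% methyl-cellulose/0.2% tween-80 over a dose range, 1 h before R848 stimulation. Blood was sampled 1 h post-R848, and IL-6 and TNFα levels were compared with vehicle-treated, R848-stimulated mice.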

[37] = biological target: T1, Interleukin-1 receptor-associated kinase 4

Compound: CC(C)(O)[C@H](F)CN1Cc2cc(NC(=O)c3cnn4cccnc34)c(N3CCOCC3)cc2C1=O
- Ki [1]: 1.4 nM
- PPB [2]: 72.4%
- Papp A→B at 10 µM [3]: 9.1 to 9.2 ×10⁻⁶ cm/s
- clearance [4]: 29 mL/min/kg
- clearance [5]: 9.2 mL/min/kg
- clearance [6]: 11.3 mL/min/kg
- clearance [7]: 15.8 mL/min/kg
- Vd [8]: 2.2 L/kg
- Vd [9]: 0.95 L/kg
- Vd [10]: 3.7 L/kg
- Vd [11]: 3.7 L/kg
- half-life [12]: 1.9 h
- half-life [13]: 1.6 h
- half-life [14]: 4.1 h
- half-life [15]: 5.4 h
- AUC(0-inf) [16]: 1.2 µM·h
- AUC(0-inf) [17]: 3.8 µM·h
- AUC(0-inf) [18]: 3.1 µM·h
- AUC(0-inf) [19]: 2.2 µM·h
- bioavailability [20]: 34%
- bioavailability [21]: 31%
- bioavailability [22]: 109%
- bioavailability [23]: 47%
- Activity (Mus musculus [24]): -53%
- Activity (Mus musculus [25]): -45%
- Activity (Mus musculus [26]): -24%
- Activity (Mus musculus [27]): -12%
- inhibition (Mus musculus [28]): Dose-dependent effect
- inhibition (Mus musculus [29]): Dose-dependent effect
- inhibition (Mus musculus [30]): Dose-dependent effect
- fraction unbound at 6 h, 5 µM [31]: 0.058
- fraction unbound at 6 h, 5 µM [32]: 0.086
- fraction unbound at 6 h, 5 µM [33]: 0.224
- fraction unbound at 6 h, 5 µM [34]: 0.332
- inhibition (Mus musculus [35]): Active
- Activity (Mus musculus [36]): -64%
- IC50 [37]: 190 nM
